Source: ChEMBL document CHEMBL1131082, “Discovery and preliminary SAR studies of a novel, nonsteroidal progesterone receptor antagonist pharmacophore” (J Med Chem, 1998)

What follows are compounds tested against T1, Mineralocorticoid receptor (Homo sapiens) (UniProt P08235) (assay: Antagonist activity against Mineralocorticoid receptor).
T1 sequence (whole entry): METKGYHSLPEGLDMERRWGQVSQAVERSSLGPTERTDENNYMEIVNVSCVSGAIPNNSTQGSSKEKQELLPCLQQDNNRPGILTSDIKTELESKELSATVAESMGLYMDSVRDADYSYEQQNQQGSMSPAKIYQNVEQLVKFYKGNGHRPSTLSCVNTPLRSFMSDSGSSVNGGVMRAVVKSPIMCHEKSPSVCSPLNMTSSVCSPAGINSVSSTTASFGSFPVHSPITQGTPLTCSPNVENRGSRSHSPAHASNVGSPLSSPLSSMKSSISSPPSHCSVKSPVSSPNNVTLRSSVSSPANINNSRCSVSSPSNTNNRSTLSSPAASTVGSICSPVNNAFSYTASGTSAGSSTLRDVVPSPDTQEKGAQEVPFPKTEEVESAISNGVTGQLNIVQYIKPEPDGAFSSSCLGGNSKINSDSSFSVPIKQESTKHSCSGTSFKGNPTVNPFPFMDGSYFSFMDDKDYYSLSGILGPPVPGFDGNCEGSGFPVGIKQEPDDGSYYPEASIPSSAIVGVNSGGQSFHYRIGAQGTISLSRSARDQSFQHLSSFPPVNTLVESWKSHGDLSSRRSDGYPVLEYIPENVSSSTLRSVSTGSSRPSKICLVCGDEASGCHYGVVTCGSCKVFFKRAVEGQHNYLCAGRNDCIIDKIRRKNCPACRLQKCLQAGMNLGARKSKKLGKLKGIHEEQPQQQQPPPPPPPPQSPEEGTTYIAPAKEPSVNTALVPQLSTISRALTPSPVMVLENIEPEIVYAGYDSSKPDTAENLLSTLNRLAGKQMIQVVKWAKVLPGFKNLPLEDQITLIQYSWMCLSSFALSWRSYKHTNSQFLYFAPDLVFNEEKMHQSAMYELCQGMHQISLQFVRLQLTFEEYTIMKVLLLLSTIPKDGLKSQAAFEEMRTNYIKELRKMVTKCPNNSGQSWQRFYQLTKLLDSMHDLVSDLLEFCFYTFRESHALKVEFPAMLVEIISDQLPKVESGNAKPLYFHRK
Assay type: functional
How it was run: (§1)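 hMR antagonist cotransfection assay run with an EC50 concentration of aldosterone as agonist. Potency is the IC50. Efficacy is % of maximal inhibition. Values are the mean ± SEM of at least two independent experiments, or one experiment where marked.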

Compound | Potency
CC1=CC(C)(C)Nc2ccc(-c3cccc(C#N)c3)cc21 | > 1000 nM
CC1=CC(C)(C)Nc2ccc(-c3cc(F)cc(C#N)c3)cc21 | > 1000 nM

Next, values leading:

Potency | Compound
> 1000 nM | CC#C[C@]1(O)CC[C@H]2[C@@H]3CCC4=CC(=O)CCC4=C3[C@@H](c3ccc(N(C)C)cc3)C[C@@]21C
> 1000 nM | CN(C)c1ccc([C@H]2C[C@]3(C)[C@@H](CC[C@]3(O)CCCO)[C@@H]3CCC4=CC(=O)CCC4=C32)cc1

What follows are compounds tested against T1, Mineralocorticoid receptor (Homo sapiens) (assay: Efficacy as percent inhibition of Mineralocorticoid receptor with aldosterone EC50).
How it was run: as §1

Efficacy | Compound
94% | CC1=CC(C)(C)Nc2ccc(-c3cccc(C#N)c3)cc21
80% | CC1=CC(C)(C)Nc2ccc(-c3cc(F)cc(C#N)c3)cc21

Each compound was assayed against T2, Progesterone receptor (Homo sapiens, UniProt P06401) (assay: Binding affinity against Baculovirus-Expressed hPR-A).
T2 sequence (P06401 whole entry): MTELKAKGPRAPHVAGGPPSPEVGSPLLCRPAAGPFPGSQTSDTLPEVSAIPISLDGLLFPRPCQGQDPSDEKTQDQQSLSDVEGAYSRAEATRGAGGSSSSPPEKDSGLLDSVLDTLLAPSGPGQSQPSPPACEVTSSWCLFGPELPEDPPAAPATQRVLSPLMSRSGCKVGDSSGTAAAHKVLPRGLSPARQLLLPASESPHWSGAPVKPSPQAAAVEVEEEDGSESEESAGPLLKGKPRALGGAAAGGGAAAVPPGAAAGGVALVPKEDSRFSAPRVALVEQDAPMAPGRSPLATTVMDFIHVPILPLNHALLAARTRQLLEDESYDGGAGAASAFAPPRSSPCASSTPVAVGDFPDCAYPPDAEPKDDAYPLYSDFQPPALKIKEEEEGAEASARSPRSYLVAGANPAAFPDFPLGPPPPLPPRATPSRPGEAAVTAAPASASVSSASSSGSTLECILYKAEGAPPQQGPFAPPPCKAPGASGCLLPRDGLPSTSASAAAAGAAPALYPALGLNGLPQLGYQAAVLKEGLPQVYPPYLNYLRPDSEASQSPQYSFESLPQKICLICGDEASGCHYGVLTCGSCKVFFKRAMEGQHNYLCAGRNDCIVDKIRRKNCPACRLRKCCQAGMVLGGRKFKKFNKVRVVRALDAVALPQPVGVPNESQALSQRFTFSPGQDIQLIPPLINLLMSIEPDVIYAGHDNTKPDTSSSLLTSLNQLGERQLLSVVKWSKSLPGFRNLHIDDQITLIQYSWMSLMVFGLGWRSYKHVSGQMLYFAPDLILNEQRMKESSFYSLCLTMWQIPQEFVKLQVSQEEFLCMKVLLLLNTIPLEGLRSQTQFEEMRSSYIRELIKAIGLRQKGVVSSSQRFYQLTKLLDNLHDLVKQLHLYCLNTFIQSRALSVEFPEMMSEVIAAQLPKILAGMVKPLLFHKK

Ki | Compound
10 nM | CC1=CC(C)(C)Nc2ccc(-c3cc(F)cc(F)c3)cc21
19 nM | CC1=CC(C)(C)Nc2ccc(-c3cccc(C#N)c3)cc21
133 nM | CC1=CC(C)(C)Nc2ccc(-c3ccccc3)cc21
5 nM | CC1=CC(C)(C)Nc2ccc(-c3cc(F)cc([N+](=O)[O-])c3)cc21
182 nM | CC1=CC(C)(C)Nc2ccc(-c3cccc(F)c3)cc21

These compounds were tested against T2, Progesterone receptor (assay: In vitro antagonist activity against human progesterone receptor isoform B(hPR-B) in mammalian(CV-1) cells).
Assay type: functional, cell-based

IC50 | Compound
79 nM | CC1=CC(C)(C)Nc2ccc(-c3cc(F)cc(F)c3)cc21
38 nM | CC1=CC(C)(C)Nc2ccc(-c3cccc(C#N)c3)cc21
783 nM | CC1=CC(C)(C)Nc2ccc(-c3ccccc3)cc21
70 nM | CC1=CC(C)(C)Nc2ccc(-c3cc(F)cc([N+](=O)[O-])c3)cc21
750 nM | CC1=CC(C)(C)Nc2ccc(-c3cccc(F)c3)cc21

Each compound was assayed against T3, Androgen receptor (Homo sapiens) (UniProt P10275).
T3 sequence (whole entry): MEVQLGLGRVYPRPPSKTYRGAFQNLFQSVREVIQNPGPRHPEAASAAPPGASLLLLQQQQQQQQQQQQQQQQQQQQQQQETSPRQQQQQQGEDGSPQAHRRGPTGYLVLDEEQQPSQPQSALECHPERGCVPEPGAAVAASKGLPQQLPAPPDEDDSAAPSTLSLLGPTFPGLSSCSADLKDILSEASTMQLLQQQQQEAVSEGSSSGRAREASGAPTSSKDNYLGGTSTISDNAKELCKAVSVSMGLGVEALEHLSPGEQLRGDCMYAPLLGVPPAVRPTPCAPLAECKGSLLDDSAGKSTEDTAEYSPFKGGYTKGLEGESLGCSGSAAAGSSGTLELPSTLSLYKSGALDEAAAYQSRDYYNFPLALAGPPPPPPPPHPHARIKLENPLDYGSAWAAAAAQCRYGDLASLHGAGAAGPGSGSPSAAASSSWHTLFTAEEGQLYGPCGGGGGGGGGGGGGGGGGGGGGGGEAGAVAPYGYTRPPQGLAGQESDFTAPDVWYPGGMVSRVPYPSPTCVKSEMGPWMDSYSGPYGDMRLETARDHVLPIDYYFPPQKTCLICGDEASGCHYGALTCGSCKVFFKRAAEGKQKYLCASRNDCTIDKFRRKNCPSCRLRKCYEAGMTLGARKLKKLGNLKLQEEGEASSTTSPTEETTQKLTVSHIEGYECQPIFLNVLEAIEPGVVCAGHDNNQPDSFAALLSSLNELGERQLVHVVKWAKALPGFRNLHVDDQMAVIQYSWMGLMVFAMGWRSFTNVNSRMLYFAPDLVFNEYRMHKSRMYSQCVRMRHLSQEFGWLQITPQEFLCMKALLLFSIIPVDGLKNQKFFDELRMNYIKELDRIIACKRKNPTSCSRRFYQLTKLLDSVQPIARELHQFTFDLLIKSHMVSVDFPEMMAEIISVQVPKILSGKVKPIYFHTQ

Potency | Compound
227 nM | CC1=CC(C)(C)Nc2ccc(-c3cccc(C#N)c3)cc21
269 nM | CN(C)c1ccc([C@H]2C[C@]3(C)[C@@H](CC[C@]3(O)CCCO)[C@@H]3CCC4=CC(=O)CCC4=C32)cc1

The compounds below were run against Estrogen receptor (Homo sapiens) (UniProt Q92731+P03372).

Potency | Compound
> 1000 nM | CC1=CC(C)(C)Nc2ccc(-c3cccc(C#N)c3)cc21
> 1000 nM | CC#C[C@]1(O)CC[C@H]2[C@@H]3CCC4=CC(=O)CCC4=C3[C@@H](c3ccc(N(C)C)cc3)C[C@@]21C
> 1000 nM | CC1=CC(C)(C)Nc2ccc(-c3cc(F)cc(C#N)c3)cc21

These compounds were tested against T4, Glucocorticoid receptor (Homo sapiens) (UniProt P04150).
T4 sequence (whole entry): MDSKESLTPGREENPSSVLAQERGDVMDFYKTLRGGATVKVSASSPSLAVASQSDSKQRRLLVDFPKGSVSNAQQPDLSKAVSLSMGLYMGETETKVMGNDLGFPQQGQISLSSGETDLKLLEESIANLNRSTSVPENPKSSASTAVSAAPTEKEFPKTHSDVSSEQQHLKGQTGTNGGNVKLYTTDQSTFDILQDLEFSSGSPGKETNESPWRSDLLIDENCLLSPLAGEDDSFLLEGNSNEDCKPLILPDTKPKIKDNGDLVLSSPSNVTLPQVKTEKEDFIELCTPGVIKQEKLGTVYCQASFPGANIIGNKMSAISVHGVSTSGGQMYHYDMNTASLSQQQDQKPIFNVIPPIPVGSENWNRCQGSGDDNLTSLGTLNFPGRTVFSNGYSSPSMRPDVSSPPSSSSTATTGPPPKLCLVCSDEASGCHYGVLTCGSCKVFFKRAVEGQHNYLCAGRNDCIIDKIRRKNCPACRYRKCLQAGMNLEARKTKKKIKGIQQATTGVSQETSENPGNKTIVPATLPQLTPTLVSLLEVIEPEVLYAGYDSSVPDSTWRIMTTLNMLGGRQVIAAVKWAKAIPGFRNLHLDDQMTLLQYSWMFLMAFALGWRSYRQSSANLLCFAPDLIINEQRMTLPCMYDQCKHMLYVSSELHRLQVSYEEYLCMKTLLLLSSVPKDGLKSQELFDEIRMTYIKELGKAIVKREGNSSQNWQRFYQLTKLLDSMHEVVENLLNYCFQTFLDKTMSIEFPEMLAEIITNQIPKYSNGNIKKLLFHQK

Potency | Compound
> 1000 nM | CC1=CC(C)(C)Nc2ccc(-c3cccc(C#N)c3)cc21
27 nM | CN(C)c1ccc([C@H]2C[C@]3(C)[C@@H](CC[C@]3(O)CCCO)[C@@H]3CCC4=CC(=O)CCC4=C32)cc1
> 1000 nM | CC1=CC(C)(C)Nc2ccc(-c3cc(F)cc(C#N)c3)cc21
